# Source: ChEMBL document CHEMBL4229342, “Synthesis of novel proxyphylline derivatives with dual Anti-Candida albicans and anticancer activity” (Eur J Med Chem, 2018)
# Tested on: MCF7
# Assay: Antiproliferative activity against human MCF7 cells assessed as cell viability at 25 uM after 72 hrs by MTT assay
# Format: functional
# Conditions: MCF7, 72 h, read-out: Activity
# Procedure, shortened: (§1)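 MTT viability assay in CCRF-CEM and MCF-7 cells after 72 h exposure at 25, 50, 100 and 200 µM. Results are relative to control cells without inhibitor in 0.5% DMSO. Done in triplicate; values are means ± SD of three independent experiments.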
row,SMILES,viability at 25 µM [%]
1,CC(Cn1cnc2c1c(=O)n(C)c(=O)n2C)OC(=O)C(c1ccccc1)c1ccccc1 (centres undefined),89.5

# Tested on: Candida albicans
# Assay: Growth inhibition of Candida albicans ATCC 90028 at 0.0625 ug/ml incubated for 18 hrs at 35 degC by broth microdilution method relative to control
# Format: functional
# Conditions: ATCC 90028, 18 h, read-out: GI
row,SMILES,inhibition of growth at 0.0625 µg/mL [%]
1,CC(Cn1cnc2c1c(=O)n(C)c(=O)n2C)OC(=O)C(c1ccccc1)c1ccccc1 (centres undefined),100

# Tested on: Candida albicans
# Assay: Growth inhibition of Candida albicans ATCC 90028 at 0.125 ug/ml incubated for 4 hrs at 35 degC by broth microdilution method relative to control
# Format: functional
# Conditions: ATCC 90028, 4 h, read-out: GI
row,SMILES,inhibition of growth at 0.125 µg/mL [%]
1,CC(Cn1cnc2c1c(=O)n(C)c(=O)n2C)OC(=O)C(c1ccccc1)c1ccccc1 (centres undefined),99.8

# Tested on: Candida albicans
# Assay: Growth inhibition of Candida albicans ATCC 90028 at 2 ug/ml incubated for 18 hrs at 35 degC by broth microdilution method relative to control
# Format: functional
# Conditions: ATCC 90028, 18 h, read-out: GI
row,SMILES,inhibition of growth at 2 µg/mL [%]
1,CC(Cn1cnc2c1c(=O)n(C)c(=O)n2C)OC(=O)C(c1ccccc1)c1ccccc1 (centres undefined),99.8

# Tested on: Candida albicans
# Assay: Growth inhibition of Candida albicans ATCC 90028 at 2 ug/ml incubated for 4 hrs at 35 degC by broth microdilution method relative to control
# Format: functional
# Conditions: ATCC 90028, 4 h, read-out: GI
row,SMILES,inhibition of growth at 2 µg/mL [%]
1,CC(Cn1cnc2c1c(=O)n(C)c(=O)n2C)OC(=O)C(c1ccccc1)c1ccccc1 (centres undefined),99.2

# Tested on: Candida albicans
# Assay: Growth inhibition of Candida albicans ATCC 90028 at 1 ug/ml incubated for 4 hrs at 35 degC by broth microdilution method relative to control
# Format: functional
# Conditions: ATCC 90028, 4 h, read-out: GI
row,SMILES,inhibition of growth at 1 µg/mL [%]
1,CC(Cn1cnc2c1c(=O)n(C)c(=O)n2C)OC(=O)C(c1ccccc1)c1ccccc1 (centres undefined),99.4

# Tested on: Candida albicans
# Assay: Growth inhibition of Candida albicans ATCC 90028 at 0.25 ug/ml incubated for 4 hrs at 35 degC by broth microdilution method relative to control
# Format: functional
# Conditions: ATCC 90028, 4 h, read-out: GI
row,SMILES,inhibition of growth at 0.25 µg/mL [%]
1,CC(Cn1cnc2c1c(=O)n(C)c(=O)n2C)OC(=O)C(c1ccccc1)c1ccccc1 (centres undefined),99.1

# Tested on: CCRF-CEM
# Assay: Antiproliferative activity against human CCRF-CEM cells assessed as cell viability at 50 uM after 72 hrs by MTT assay
# Format: functional
# Conditions: read-out: Activity
# Procedure, shortened: as §1
row,SMILES,viability at 50 µM [%]
1,CC(Cn1cnc2c1c(=O)n(C)c(=O)n2C)OC(=O)C(c1ccccc1)c1ccccc1 (centres undefined),33.1

# Tested on: MCF7
# Assay: Antiproliferative activity against human MCF7 cells assessed as cell viability at 200 uM after 72 hrs by MTT assay
# Format: functional
# Conditions: MCF7, 72 h, read-out: Activity
# Procedure, shortened: as §1
row,SMILES,viability at 200 µM [%]
1,CC(Cn1cnc2c1c(=O)n(C)c(=O)n2C)OC(=O)C(c1ccccc1)c1ccccc1 (centres undefined),43.5

# Tested on: Candida albicans
# Assay: Growth inhibition of Candida albicans ATCC 90028 at 0.5 ug/ml incubated for 18 hrs at 35 degC by broth microdilution method relative to control
# Format: functional
# Conditions: ATCC 90028, 18 h, read-out: GI
row,SMILES,inhibition of growth at 0.5 µg/mL [%]
1,CC(Cn1cnc2c1c(=O)n(C)c(=O)n2C)OC(=O)C(c1ccccc1)c1ccccc1 (centres undefined),99.6

# Tested on: Candida albicans
# Assay: Fungicidal activity against Candida albicans ATCC 90028 assessed as log reduction in cell viability at 16 ug/ml after 48 hrs at 35 degC
# Format: functional
# Conditions: not given
# Procedure, shortened: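 MFC assay on C. albicans ATCC 90028 following M27-A3, at the molar equivalent of 16 µg/mL. CFU of treated cells were compared with CFU of the untreated inoculum. Activity is given as lg R = lg CFU/mL control − lg CFU/mL treated, and lg R ≥3 was defined as fungicidal. Values are means of two independent experiments.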
row,SMILES,log(activity)
1,CC(Cn1cnc2c1c(=O)n(C)c(=O)n2C)OC(=O)C(c1ccccc1)c1ccccc1 (centres undefined),0.1

# Tested on: MCF7
# Assay: Antiproliferative activity against human MCF7 cells assessed as cell viability at 100 uM after 72 hrs by MTT assay
# Format: functional
# Conditions: MCF7, 72 h, read-out: Activity
# Procedure, shortened: as §1
row,SMILES,viability at 100 µM [%]
1,CC(Cn1cnc2c1c(=O)n(C)c(=O)n2C)OC(=O)C(c1ccccc1)c1ccccc1 (centres undefined),67.3

# Tested on: Candida albicans
# Assay: Growth inhibition of Candida albicans ATCC 90028 at 16 ug/ml incubated for 18 hrs at 35 degC by broth microdilution method relative to control
# Format: functional
# Conditions: ATCC 90028, 18 h, read-out: GI
row,SMILES,inhibition of growth at 16 µg/mL [%]
1,CC(Cn1cnc2c1c(=O)n(C)c(=O)n2C)OC(=O)C(c1ccccc1)c1ccccc1 (centres undefined),99.9

# Tested on: Candida albicans
# Assay: Growth inhibition of Candida albicans ATCC 90028 at 0.125 ug/ml incubated for 18 hrs at 35 degC by broth microdilution method relative to control
# Format: functional
# Conditions: ATCC 90028, 18 h, read-out: GI
row,SMILES,inhibition of growth at 0.125 µg/mL [%]
1,CC(Cn1cnc2c1c(=O)n(C)c(=O)n2C)OC(=O)C(c1ccccc1)c1ccccc1 (centres undefined),100

# Tested on: Candida albicans
# Assay: Growth inhibition of Candida albicans ATCC 90028 at 0.0313 ug/ml incubated for 18 hrs at 35 degC by broth microdilution method relative to control
# Format: functional
# Conditions: ATCC 90028, 18 h, read-out: GI
row,SMILES,inhibition of growth at 0.0313 µg/mL [%]
1,CC(Cn1cnc2c1c(=O)n(C)c(=O)n2C)OC(=O)C(c1ccccc1)c1ccccc1 (centres undefined),100

# Tested on: Candida albicans
# Assay: Growth inhibition of Candida albicans ATCC 90028 at 0.25 ug/ml incubated for 18 hrs at 35 degC by broth microdilution method relative to control
# Format: functional
# Conditions: ATCC 90028, 18 h, read-out: GI
row,SMILES,inhibition of growth at 0.25 µg/mL [%]
1,CC(Cn1cnc2c1c(=O)n(C)c(=O)n2C)OC(=O)C(c1ccccc1)c1ccccc1 (centres undefined),99.3

# Tested on: Candida albicans
# Assay: Growth inhibition of Candida albicans ATCC 90028 at 0.5 ug/ml incubated for 4 hrs at 35 degC by broth microdilution method relative to control
# Format: functional
# Conditions: ATCC 90028, 4 h, read-out: GI
row,SMILES,inhibition of growth at 0.5 µg/mL [%]
1,CC(Cn1cnc2c1c(=O)n(C)c(=O)n2C)OC(=O)C(c1ccccc1)c1ccccc1 (centres undefined),99.1

# Tested on: Candida albicans
# Assay: Growth inhibition of Candida albicans ATCC 90028 at 8 ug/ml incubated for 48 hrs at 35 degC by broth microdilution method relative to control
# Format: functional
# Conditions: ATCC 90028, 48 h, read-out: GI
row,SMILES,inhibition of growth at 8 µg/mL [%]
1,CC(Cn1cnc2c1c(=O)n(C)c(=O)n2C)OC(=O)C(c1ccccc1)c1ccccc1 (centres undefined),99.1

# Tested on: MCF7
# Assay: Antiproliferative activity against human MCF7 cells assessed as cell viability at 50 uM after 72 hrs by MTT assay
# Format: functional
# Conditions: MCF7, 72 h, read-out: Activity
# Procedure, shortened: as §1
row,SMILES,viability at 50 µM [%]
1,CC(Cn1cnc2c1c(=O)n(C)c(=O)n2C)OC(=O)C(c1ccccc1)c1ccccc1 (centres undefined),75.2

# Tested on: Candida albicans
# Assay: Growth inhibition of Candida albicans ATCC 90028 at 0.0625 ug/ml incubated for 4 hrs at 35 degC by broth microdilution method relative to control
# Format: functional
# Conditions: ATCC 90028, 4 h, read-out: GI
row,SMILES,inhibition of growth at 0.0625 µg/mL [%]
1,CC(Cn1cnc2c1c(=O)n(C)c(=O)n2C)OC(=O)C(c1ccccc1)c1ccccc1 (centres undefined),99.3

# Tested on: CCRF-CEM
# Assay: Antiproliferative activity against human CCRF-CEM cells assessed as cell viability at 25 uM after 72 hrs by MTT assay
# Format: functional
# Conditions: read-out: Activity
# Procedure, shortened: as §1
row,SMILES,viability at 25 µM [%]
1,CC(Cn1cnc2c1c(=O)n(C)c(=O)n2C)OC(=O)C(c1ccccc1)c1ccccc1 (centres undefined),84.8

# Tested on: Candida albicans
# Assay: Growth inhibition of Candida albicans ATCC 90028 at 1 ug/ml incubated for 18 hrs at 35 degC by broth microdilution method relative to control
# Format: functional
# Conditions: ATCC 90028, 18 h, read-out: GI
row,SMILES,inhibition of growth at 1 µg/mL [%]
1,CC(Cn1cnc2c1c(=O)n(C)c(=O)n2C)OC(=O)C(c1ccccc1)c1ccccc1 (centres undefined),99.6

# Tested on: Candida albicans
# Assay: Growth inhibition of Candida albicans ATCC 90028 at 4 ug/ml incubated for 18 hrs at 35 degC by broth microdilution method relative to control
# Format: functional
# Conditions: ATCC 90028, 18 h, read-out: GI
row,SMILES,inhibition of growth at 4 µg/mL [%]
1,CC(Cn1cnc2c1c(=O)n(C)c(=O)n2C)OC(=O)C(c1ccccc1)c1ccccc1 (centres undefined),100

# Tested on: Candida albicans
# Assay: Growth inhibition of Candida albicans ATCC 90028 at 8 ug/ml incubated for 18 hrs at 35 degC by broth microdilution method relative to control
# Format: functional
# Conditions: ATCC 90028, 18 h, read-out: GI
row,SMILES,inhibition of growth at 8 µg/mL [%]
1,CC(Cn1cnc2c1c(=O)n(C)c(=O)n2C)OC(=O)C(c1ccccc1)c1ccccc1 (centres undefined),99.9

# Tested on: Candida albicans
# Assay: Growth inhibition of Candida albicans ATCC 90028 at 16 ug/ml incubated for 48 hrs at 35 degC by broth microdilution method relative to control
# Format: functional
# Conditions: ATCC 90028, 48 h, read-out: GI
row,SMILES,inhibition of growth at 16 µg/mL [%]
1,CC(Cn1cnc2c1c(=O)n(C)c(=O)n2C)OC(=O)C(c1ccccc1)c1ccccc1 (centres undefined),99.1

# Tested on: CCRF-CEM
# Assay: Antiproliferative activity against human CCRF-CEM cells assessed as cell viability at 200 uM after 72 hrs by MTT assay
# Format: functional
# Conditions: read-out: Activity
# Procedure, shortened: as §1
row,SMILES,viability at 200 µM [%]
1,CC(Cn1cnc2c1c(=O)n(C)c(=O)n2C)OC(=O)C(c1ccccc1)c1ccccc1 (centres undefined),2.5

# Tested on: Candida albicans
# Assay: Growth inhibition of Candida albicans ATCC 90028 at 8 ug/ml incubated for 4 hrs at 35 degC by broth microdilution method relative to control
# Format: functional
# Conditions: ATCC 90028, 4 h, read-out: GI
row,SMILES,inhibition of growth at 8 µg/mL [%]
1,CC(Cn1cnc2c1c(=O)n(C)c(=O)n2C)OC(=O)C(c1ccccc1)c1ccccc1 (centres undefined),99.2

# Tested on: Candida albicans
# Assay: Growth inhibition of Candida albicans ATCC 90028 at 0.0313 ug/ml incubated for 4 hrs at 35 degC by broth microdilution method relative to control
# Format: functional
# Conditions: ATCC 90028, 4 h, read-out: GI
row,SMILES,inhibition of growth at 0.0313 µg/mL [%]
1,CC(Cn1cnc2c1c(=O)n(C)c(=O)n2C)OC(=O)C(c1ccccc1)c1ccccc1 (centres undefined),99.9

# Tested on: CCRF-CEM
# Assay: Antiproliferative activity against human CCRF-CEM cells assessed as cell viability at 100 uM after 72 hrs by MTT assay
# Format: functional
# Conditions: read-out: Activity
# Procedure, shortened: as §1
row,SMILES,viability at 100 µM [%]
1,CC(Cn1cnc2c1c(=O)n(C)c(=O)n2C)OC(=O)C(c1ccccc1)c1ccccc1 (centres undefined),30.5
